For orientation: inhibition means the percentage by which the read-out fell short of the control. Broadly, the IC50 is the concentration that gives 50% inhibition.

Assay [1] concerns Epidermal growth factor receptor (Homo sapiens), P00533 [L858R,T790M]. In words: Inhibition of human EGFR T790M/L858R mutant assessed as decrease in substrate phosphorylation using Srctide as substrate preincubated for 15 mins followed by substrate addition in presence of 1mM of ATP and measured after 45 mins by microplate reader analysis. As to conditions: time 60.0 min. A digest of the protocol: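 Panel format: compound at 1 µM final was preincubated 15 min with kinase in 20 mM HEPES pH 7.4, 5 mM MgCl2, 1 mM MnCl2, 0.003% Brij-35, 0.004% Tween-20, 2 mM DTT. ATP (1 mM) and Srctide (1.5 µM) were then added for 45 min. EDTA stop; mobility-shift read, ex 488/em 530 nm.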

The target in assay [2] is T1, Epidermal growth factor receptor (Homo sapiens, UniProt P00533, C797S/L858R/T790M). In words: Inhibition of N-terminal His6-tagged human EGFR L858R/T790M/C797S mutant expressed in Sf9 cells assessed as decrease in substrate phosphorylation incubated for 45 mins using Srctide as substrate in presence of 1mM of ATP by microplate reader analysis. Summed up:
(§1)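 Compound in DMSO was preincubated 0, 20 or 60 min with 250 pg/µL EGFR_TM (residues 694-1022) in 20 mM HEPES pH 7.4, 5 mM MgCl2, 1 mM MnCl2, 0.003% Brij-35, 0.004% Tween-20, 2 mM DTT. […] EDTA stop; phosphorylation read by mobility-shift chip, ex 488/em 530 nm.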

The target in assay [3] is T1, Epidermal growth factor receptor. In words: Inhibition of N-terminal His6-tagged human EGFR L858R/T790M/C797S mutant expressed in Sf9 cells assessed as decrease in substrate phosphorylation using Srctide as substrate preincubated for 20 mins followed by substrate addition in presence of 5uM of ATP and measured after 45 mins by microplate reader analysis.
Assay [4] has as its system Epidermal growth factor receptor (Homo sapiens), P00533 [L858R,T790M,C797S]. In words: Inhibition of human EGFR T790M/C797S/L858R mutant assessed as decrease in substrate phosphorylation using Srctide as substrate preincubated for 15 mins followed by substrate addition in presence of 1mM of ATP and measured after 45 mins by microplate reader analysis. As to conditions: time 60.0 min. A digest of the protocol: (§2)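 Compound at 1 µM final, 15 min preincubation with mutant EGFR in mutant-EGFR buffer (5 mM MgCl2, 1 mM MnCl2) at 200 ng/mL for T790M/C797S/L858R, 180 ng/mL for d746-750/T790M, and 350 ng/mL for d746-750/T790M/C797S. Then 1 mM ATP plus 1.5 µM Srctide for 45 min. Mobility-shift read.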

In assay [5] the test system is Epidermal growth factor receptor (Homo sapiens), P00533 [UNDEFINED MUTATION]. In words: Inhibition of human EGFR d746-750/T790M mutant assessed as decrease in substrate phosphorylation using Srctide as substrate preincubated for 15 mins followed by substrate addition in presence of 1mM of ATP and measured after 45 mins by microplate reader analysis. As to conditions: time 60.0 min. A digest of the protocol: as §2

In assay [6] the test system is Epidermal growth factor receptor (Homo sapiens), P00533 [L858R]. In words: Binding affinity to N-terminal His6-tagged human EGFR L858R mutant expressed in Sf9 cells at pH 7.4 assessed as covalent adduct at +277 Da formation at 0.3 to 1 uM incubated for 1 hrs by LC-MS analysis. As to conditions: dose 0.3-1 µM. Summed up:
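EGFR (694-1022) L858R or L858R/C775S as N-terminal His-GST fusions from Sf9 cells, purified by Ni affinity then SEC. Each protein at 0.5 mg/ml was incubated with compound (0.3, 1 or 3 µM) in 20 mM Tris-HCl pH 7.5, 150 mM NaCl, 1 mM TCEP, 5% glycerol, 1 h at room temperature. SDS was added to 1% final, samples boiled 95°C 10 min, then UHPLC-MS.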

The target in assay [7] is T2, Tyrosine-protein kinase JAK3 (Homo sapiens) (UniProt P52333).
T2 sequence (whole entry): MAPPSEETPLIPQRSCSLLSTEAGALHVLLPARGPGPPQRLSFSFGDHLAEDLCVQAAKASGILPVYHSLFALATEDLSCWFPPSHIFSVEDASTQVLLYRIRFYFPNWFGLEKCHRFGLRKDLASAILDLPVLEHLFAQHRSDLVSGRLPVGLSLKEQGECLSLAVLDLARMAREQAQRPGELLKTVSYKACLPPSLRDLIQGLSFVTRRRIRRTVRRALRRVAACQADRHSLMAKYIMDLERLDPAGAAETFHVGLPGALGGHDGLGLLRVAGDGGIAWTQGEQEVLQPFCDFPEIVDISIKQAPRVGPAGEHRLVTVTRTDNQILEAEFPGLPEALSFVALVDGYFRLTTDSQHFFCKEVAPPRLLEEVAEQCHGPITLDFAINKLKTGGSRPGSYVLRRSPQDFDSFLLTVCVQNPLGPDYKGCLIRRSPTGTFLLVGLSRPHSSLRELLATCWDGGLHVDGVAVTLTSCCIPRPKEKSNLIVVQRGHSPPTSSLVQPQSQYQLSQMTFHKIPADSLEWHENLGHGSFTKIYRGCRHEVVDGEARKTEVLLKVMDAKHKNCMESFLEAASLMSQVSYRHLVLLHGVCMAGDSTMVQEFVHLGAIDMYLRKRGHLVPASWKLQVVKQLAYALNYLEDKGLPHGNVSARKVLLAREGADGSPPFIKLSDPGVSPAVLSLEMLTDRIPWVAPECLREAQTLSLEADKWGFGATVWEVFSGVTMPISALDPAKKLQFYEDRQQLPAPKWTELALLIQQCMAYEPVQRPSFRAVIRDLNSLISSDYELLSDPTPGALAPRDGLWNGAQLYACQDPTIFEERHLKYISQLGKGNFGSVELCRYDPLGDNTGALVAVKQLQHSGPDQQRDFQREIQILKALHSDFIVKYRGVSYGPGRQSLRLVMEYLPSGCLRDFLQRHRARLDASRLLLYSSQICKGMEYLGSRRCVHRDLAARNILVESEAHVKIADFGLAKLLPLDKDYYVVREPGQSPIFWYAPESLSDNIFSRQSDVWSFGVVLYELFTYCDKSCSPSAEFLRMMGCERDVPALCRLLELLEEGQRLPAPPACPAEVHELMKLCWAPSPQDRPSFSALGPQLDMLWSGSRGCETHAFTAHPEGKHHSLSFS
In words: Inhibition of human JAK3 assessed as decrease in substrate phosphorylation using Srctide as substrate preincubated for 15 mins followed by substrate addition in presence of 1mM of ATP and measured after 45 mins by microplate reader analysis. As to conditions: time 60.0 min. Summed up:
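JAK3 at 50 ng/mL was preincubated 15 min with 1 µM compound in 100 mM HEPES pH 7.4, 0.003% Brij-35, 0.004% Tween-20, 1 mM DTT. Then 1 mM ATP, 1.5 µM Srctide and 10 mM MgCl2 were added for 45 min. Mobility-shift read.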

For assay [8], the target named is T1, Epidermal growth factor receptor. In words: Inhibition of N-terminal His6-tagged human EGFR L858R/T790M/C797S mutant expressed in Sf9 cells assessed as decrease in substrate phosphorylation using Srctide as substrate preincubated for 60 mins followed by substrate addition in presence of 1mM of ATP and measured after 45 mins by microplate reader analysis. A digest of the protocol:
as §1

Activity calls are given as the source filed them. The calls are words filed in the database; no cut-off is given here. Bounds are passed on as bounds.

Regarding `C=CC(=O)Nc1cc(-c2cn(C)c3ccccc23)ncn1`, the inhibition in assay [1] was above 80%; in assay [4], above 80%; in assay [5], above 80%; in assay [7], 74.2%. In addition, the results for the concentration for half-maximal inhibition (IC50) in assay [2], in assay [3] and in assay [8] were 1300 nM, 239 nM and 150 nM, respectively. Besides, the result in assay [6] was inactive.
